# Source: PubChem BioAssay (several laboratories)
# PG9 Ab binder – binders of HIV-1 gp120 antibody PG9, primary screen, biochemical, TR-FRET; 360,000 tested, 0.43% active; inhibition, % at 6.7 µM; TR-FRET gp120-PG9 antibody binding; HIV-1 gp120 / PG9 antibody interaction; in the data active means inhibition above about 8.5%
# NR1D1 modulator – modulators of Rev-erb alpha DNA binding, primary screen, biochemical, FITC-DNA, fluorescence polarization, uHTS. Rev-erbα–FITC-DNA binding, 90 min. activity, % at 10 µM. 370,000 tested, 0.79% active. AID 1259318, 2017;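 active means activity above about 14%, limit read from the data; passing the limit was not always enough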;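 further: 0% = DMSO wells with 35 nM protein and 100% = DMSO wells with 750 nM protein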
# NR2E3 ag-1 – inhibitors of NR2E3-RetCOR corepressor binding, primary screen, NR2E3 agonist project, biochemical, TR-FRET, GST-NR2E3, biotin-RetCOR | 320,000 tested, 0.12% active | Photoreceptor-specific nuclear receptor (Homo sapiens), Q9Y5X4 | 1536-well | AID 2300, 2010 | inhibition of corepressor binding, % at 4.78 µM;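 active means percent inhibition above the cutoff of mean plus 3 SD of all tested compounds, set per screening campaign, cut at about 20% in these data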;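 further: 0% = DMSO wells and 100% = biotin wells as full block of FRET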
# Target sequence (Q9Y5X4 whole entry, looked up): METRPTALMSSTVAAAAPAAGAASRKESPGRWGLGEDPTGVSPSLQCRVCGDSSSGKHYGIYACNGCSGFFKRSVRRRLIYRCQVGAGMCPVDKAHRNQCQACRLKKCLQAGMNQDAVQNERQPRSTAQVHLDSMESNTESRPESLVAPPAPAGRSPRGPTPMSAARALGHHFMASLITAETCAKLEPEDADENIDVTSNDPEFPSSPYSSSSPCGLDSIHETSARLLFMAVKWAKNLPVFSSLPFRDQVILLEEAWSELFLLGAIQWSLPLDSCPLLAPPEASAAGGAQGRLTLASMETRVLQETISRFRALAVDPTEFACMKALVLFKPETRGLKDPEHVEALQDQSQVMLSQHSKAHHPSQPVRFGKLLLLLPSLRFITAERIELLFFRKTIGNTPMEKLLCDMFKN
#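 Test system: GST-NR2E3 and biotin-RetCOR proteins | Quantity: 1.35 nM GST-tagged NR2E3 final | Medium: Tris pH 7.5 | Also added: 7 nM biotin-RetCOR | Dosing: Compound at 4.8 µM, single dose | Timing: 5 h at 4 °C | Detection: Time-resolved FRET | Read-out basis: Percent inhibition | Benchmarks: Biotin wells as high control, 0.6% DMSO wells as low control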
# NR2E3 ag-2 – NR2E3 agonists in two-hybrid cells, primary screen, cell-based, luminescence, CHO-S, Gal4-NCOR/VP16-NR2E3. luciferase. inhibition of corepressor binding, % at 3.98 µM. 360,000 tested, 0.35% active;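 active means inhibition above the mean of all tested compounds plus 3 SD, cut at about 70% in these data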;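 further: 0% = DMSO with NR2E3 transfected cells and 100% = cells lacking NR2E3 construct; higher means lower luciferase signal from less NR2E3 corepressor binding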
# PG9 bind confirm – binders of anti-gp120 antibody PG9, confirmation, biochemical, TR-FRET | AID 651571, 2012 | 1,500 tested, 90% active | TR-FRET PG9 antibody binding | shares compounds with PG9 Ab binder | inhibition, % at 6.7 µM; in the data active means inhibition above about 9%
# PGV04 counter – binders of control antibody PGV04, counter-screen for PG9 antibody binder project, biochemical, TR-FRET, distinct HIV envelope site. TR-FRET PGV04 antibody-gp120 binding. inhibition, % at 6.7 µM. 1,500 tested, 95% active. shares compounds with PG9 Ab binder. AID 651604, 2012; in the data active means inhibition above about 9.5%
# PG9 binder DR – small-molecule binders of antibody PG9, dose response, biochemical, TR-FRET, HIV-1 gp120 antibody. AID 651848, 2012. TR-FRET PG9 antibody-gp120 binding inhibition. shares compounds with PG9 Ab binder. 95 tested, under 10 active. IC50, µM; in the data active means IC50 below about 10 µM
# PGV04 DR counter – binders of control antibody PGV04, dose response, counter-screen for PG9 antibody binder project, biochemical, TR-FRET, distinct HIV envelope site. 95 tested, 20% active. TR-FRET binding to control antibody PGV04. IC50, µM. AID 651937, 2012. shares compounds with PG9 Ab binder
# PG126 binding DR – binders of control antibody PG126, dose response, counter-screen for PG9 antibody binder project, biochemical, TR-FRET, distinct HIV envelope site; shares compounds with PG9 Ab binder; TR-FRET binding to antibody PG126, counterscreen; IC50, µM; 95 tested, 20% active; AID 651939, 2012
# * hit, by the source's call; i = inactive; . = not tested or not shown. Hits are enriched below; roughly 1.4% of the tested compounds scored in any of these assays. Unless noted, no stated cut-off is given here; in the data, active means IC50 below about 9 µM; inactive means the rest.
SMILES,PG9 Ab binder,NR1D1 modulator,NR2E3 ag-1,NR2E3 ag-2,PG9 bind confirm,PGV04 counter,others
Cc1ccc(Cl)cc1NC(=O)Cn1cc(C(F)(F)F)cc(Cl)c1=O,-2,4,-2,9,.,.,
Nc1c(Cl)cc(-c2csc(N3CCCC3c3nc4cc(Cl)c(Cl)cc4n3CCCO)n2)cc1Cl (stereo not drawn),0,-7,4,-4,.,.,
CCSc1nnc(NC(=O)C(Cc2ccccc2)n2cccc2)s1 (stereo not drawn),10*,13,-1,-7,21*,21*,PG9 binder DR=>67;PGV04 DR counter=i;PG126 binding DR=>22
O=c1oc2ccccc2c(Nc2ccccc2O)c1[N+](=O)[O-],-1,3,-2,-17,.,.,
COc1ccc(-n2ncc3c(=O)n(CC(=O)Nc4ccc5c(c4)OCCO5)cnc32)cc1,12*,22,4,5,19*,23*,
Cc1sc2ncnc(N3CCC(C(=O)Nc4ccc(Br)cc4Br)CC3)c2c1C,23*,20,-3,6,44*,70*,
COc1ccc2cc(-c3cccc4[nH]cc(C)c34)ccc2c1,.,9,.,.,.,.,
O=C(CNC(=O)c1ccccc1)NCCCSc1ccccc1,0,1,.,-15,.,.,
O=C(NCCc1ccccc1)OCc1cn(Cc2ccc(C(F)(F)F)cc2)nn1,.,-5,.,.,.,.,
CCC(c1nnnn1-c1c(C)cccc1C)N1CCN(c2cccc(C(F)(F)F)n2)CC1 (stereo not drawn),-1,-4,.,0,.,.,
COCCNc1nc(NCc2ccccc2OC)c2sccc2n1,-1,3,.,15,.,.,
Cc1ccc(C(O)c2ncc(-c3ccccc3C)[nH]2)cc1F (stereo not drawn),1,-5,.,-14,.,.,
CCNC(=O)Cc1c(OC)ccc2cc(Br)ccc12,7,-3,4,-15,.,.,
Cc1ccc(C2C(C#N)=C(N)SC(N)=C2C#N)c(C)c1,.,.,10,-2,.,.,
COCc1cc(C)n(CC(=O)Nc2ccc(Cl)cc2Cl)c(=O)c1C#N,8.8*,-2,2,15,8,8,PG9 binder DR=i;PGV04 DR counter=i;PG126 binding DR=i
Cc1nc(SCC(=O)Nc2cc(C(N)=O)cc(C(N)=O)c2)c2c(C)c(C)sc2n1,11*,8,14,-67,18*,36*,
O=C(CCc1nc2sc3c(c2c(=O)[nH]1)CCCC3)Nc1ccccc1Cl,17*,4,-2,27,19*,34*,
CC(C)NC(=O)N[C@@H]1C[C@@H]2O[C@H](CO)CC[C@@H]2O[C@@H]1CCc1ccc(-c2ccccc2F)cc1,.,0,.,.,.,.,
CC(=O)CSc1nc(-c2cccs2)c(C#N)c(=O)[nH]1,49*,1,.,-11,53*,65*,
CC(=O)c1nn(-c2cccc(Br)c2)cc1C(=O)c1ccccc1,13*,0,2,-8,20*,25*,
O=C(C1=C(O)C(=O)N(Cc2cccnc2)C1c1cccc(Oc2ccccc2)c1)c1ccco1 (stereo not drawn),13*,-6,.,-10,19*,28*,
COc1ccc(NC(=O)CCn2c(=S)[nH]c3ccccc3c2=O)cc1,22*,2,1,7,22*,27*,
Cc1cc(C)c2c(N)c(C(=O)Nc3cccc(C)c3C)sc2n1,8.9*,4,-2,-78,46*,70*,
COc1cc(OC)cc(C(=O)NCCNc2nc3cc(C)cc(C)c3cc2C#N)c1,20*,0,6,-6,9.0*,23*,
C=CCN1[C@H](CO)[C@H](c2ccc(C#CC3(O)CCCC3)cc2)[C@@H]1C#N,.,-3,.,.,.,.,
SMILES,PG9 Ab binder,NR1D1 modulator,NR2E3 ag-1,NR2E3 ag-2,PG9 bind confirm,PGV04 counter,others
O=C(Nc1nc2c(F)cc(F)cc2s1)C1CCN(C(=O)c2ccc(F)cc2)CC1,9.1*,6,-2,-71,9.7*,17*,
Oc1ccccc1-c1nc(NCc2ccco2)c2ccccc2n1,2,0,-2,-38,.,.,
Cc1ccc(Cn2c(C3CCCN3c3nc(-c4cc(Cl)c(N)c(Cl)c4)cs3)nc3cc(Cl)c(Cl)cc32)cc1 (stereo not drawn),9.7*,-4,-1,-16,14*,22*,
Cc1ccc(-n2nc3c(=S)[nH]nc(C)c3c2C)cc1,45*,2,17,5,28*,25*,PG9 binder DR=>67;PGV04 DR counter=i;PG126 binding DR=i
O=C(CSc1nc(-c2ccccc2)nc2ccccc12)Nc1cccc(C(=O)O)c1,16*,-3,10,-36,15*,22*,
COC(=O)c1ccc(OCC(=O)Nc2nn(-c3ccccc3)nc2C(N)=O)cc1,12*,15,6,-15,30*,34*,
CCOC(=O)c1c(NC(=O)C2C3C=CC(CC3)C2C(=O)O)sc(C)c1CC (stereo not drawn),8.7*,3,1,4,18*,23*,
OC[C@@H]1CN(Cc2ccco2)C[C@H](n2cnc3c(N4CCOCC4)ncnc32)O1,-1,-6,.,-9,.,.,
CS(=O)(=O)c1ccc(OC[C@@H](O)CN2CCC(C(O)(c3ccccc3)c3ccccc3)CC2)cc1,.,2,.,.,.,.,
O=C(NC(=O)N1CCN(c2ccccc2)CC1)c1ccc(Cl)cc1,-3,0,-4,-39,.,.,
Cc1ccc(C(=O)C2=C(O)C(=O)N(CC3CCCO3)C2c2ccccc2F)o1 (stereo not drawn),13*,2,12,-8,23*,31*,
COc1ccc(NS(=O)(=O)c2ccc(-c3coc(C)n3)cc2)cc1,-1,4,0,43,.,.,
Cc1ccccc1Cn1cc(CN2[C@H](C)COc3cc(Br)ccc3S2(=O)=O)nn1,.,0,.,.,.,.,
CCOc1ccc(C2C(C#N)=C(C)NC3=C2C(=O)c2ccccc23)cc1 (stereo not drawn),-4,2,-10,-12,.,.,
O=C(Nc1ncc(Cc2ccc(SC(F)F)cc2)s1)c1ccc(OC(F)F)cc1,22*,14,0,10,12*,18*,
CCCCC1=CC2=C(c3ccco3)C(=O)C(C)(OC(=O)c3ccc(OC)cc3)C(=O)C2=CN1Cc1ccccc1 (stereo not drawn),24*,-5,14,-16,28*,33*,
